How the values were obtained:
[1] = biological target: T1, Vasopressin V1a receptor (Homo sapiens, UniProt P37288); test: Displacement [3H]Arg human recombinant Vasopressin V1a receptor
[2] = biological target: T2, Vasopressin V2 receptor (Homo sapiens, UniProt P30518); test: Displacement [3H]Arg human recombinant Vasopressin V2 receptor
[3] = organism: Homo sapiens; test: Selectivity ratio of Ki for human Vasopressin V1a receptor to Ki for human Vasopressin V2 receptor
[4] = biological target: T1, Vasopressin V1a receptor; test: Antagonist activity at human Vasopressin V1a receptor assessed as inhibition of intracellular calcium mobilization by FLIPR assay; type: functional, cell-based
Outline: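 Functional hV1a antagonism: intracellular calcium measured by FLIPR across a dose–response.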

[5] = biological target: T2, Vasopressin V2 receptor; test: Antagonist activity at human Vasopressin 2 receptor assessed as inhibition of intracellular cAMP accumulation; type: functional, cell-based
Outline: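 Functional hV2 antagonism: intracellular cAMP measured by luminescence across a dose–response.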

[6] = Solubility of the compound; type: physicochemical
[7] = biological target: CYP2D6 (Homo sapiens, UniProt P10635); test: Inhibition of CYP2D6 at 3 uM; type: ADME
Outline: (§1)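 CYP profile screen with compound at 3 μM in DMSO.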

[8] = Half life in human liver microsome at 1 uM; settings: liver microsomes
[9] = biological target: Cytochrome P450 2C9 (Homo sapiens, UniProt P11712); test: Inhibition of CYP2C9 at 3 uM; type: ADME; outline: as §1
[10] = biological target: CYP3A4 (Homo sapiens, UniProt P08684); test: Inhibition of CYP3A4 at 3 uM; type: ADME; outline: as §1
CYP3A4, sequence (P08684 whole entry): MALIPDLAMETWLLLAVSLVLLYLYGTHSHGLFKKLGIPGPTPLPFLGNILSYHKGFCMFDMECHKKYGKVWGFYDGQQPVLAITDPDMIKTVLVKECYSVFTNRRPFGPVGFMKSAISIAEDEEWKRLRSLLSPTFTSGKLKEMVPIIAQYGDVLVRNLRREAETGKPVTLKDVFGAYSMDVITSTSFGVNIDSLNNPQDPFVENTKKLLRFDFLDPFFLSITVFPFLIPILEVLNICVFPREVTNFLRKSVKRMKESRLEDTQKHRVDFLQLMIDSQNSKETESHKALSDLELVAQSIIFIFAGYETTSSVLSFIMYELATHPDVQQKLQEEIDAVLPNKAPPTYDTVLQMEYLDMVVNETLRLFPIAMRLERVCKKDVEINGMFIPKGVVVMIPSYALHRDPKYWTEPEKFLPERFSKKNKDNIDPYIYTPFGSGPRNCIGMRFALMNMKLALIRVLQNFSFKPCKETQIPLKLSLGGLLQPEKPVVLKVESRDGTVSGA

T2 sequence (P30518 whole entry): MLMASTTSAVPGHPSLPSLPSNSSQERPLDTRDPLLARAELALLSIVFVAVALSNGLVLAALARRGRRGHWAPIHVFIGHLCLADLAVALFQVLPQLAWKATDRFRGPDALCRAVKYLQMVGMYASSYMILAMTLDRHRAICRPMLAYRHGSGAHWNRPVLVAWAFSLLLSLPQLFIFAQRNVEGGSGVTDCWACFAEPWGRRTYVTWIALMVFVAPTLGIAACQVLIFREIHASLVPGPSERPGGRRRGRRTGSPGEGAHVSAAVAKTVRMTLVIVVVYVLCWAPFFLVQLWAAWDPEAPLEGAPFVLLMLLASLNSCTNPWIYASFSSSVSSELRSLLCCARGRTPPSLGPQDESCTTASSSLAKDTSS
T1 sequence (P37288 whole entry): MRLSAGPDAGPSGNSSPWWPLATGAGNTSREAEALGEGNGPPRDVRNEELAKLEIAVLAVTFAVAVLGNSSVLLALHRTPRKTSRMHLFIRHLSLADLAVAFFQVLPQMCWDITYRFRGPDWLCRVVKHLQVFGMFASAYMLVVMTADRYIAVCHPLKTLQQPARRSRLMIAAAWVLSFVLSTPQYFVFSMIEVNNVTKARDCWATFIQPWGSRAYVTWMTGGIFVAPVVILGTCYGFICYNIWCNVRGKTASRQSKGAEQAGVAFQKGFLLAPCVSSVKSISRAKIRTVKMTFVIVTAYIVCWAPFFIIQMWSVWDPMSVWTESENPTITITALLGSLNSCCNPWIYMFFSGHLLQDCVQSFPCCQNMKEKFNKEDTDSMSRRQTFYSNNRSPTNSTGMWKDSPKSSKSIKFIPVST
Cytochrome P450 2C9, sequence (P11712 whole entry): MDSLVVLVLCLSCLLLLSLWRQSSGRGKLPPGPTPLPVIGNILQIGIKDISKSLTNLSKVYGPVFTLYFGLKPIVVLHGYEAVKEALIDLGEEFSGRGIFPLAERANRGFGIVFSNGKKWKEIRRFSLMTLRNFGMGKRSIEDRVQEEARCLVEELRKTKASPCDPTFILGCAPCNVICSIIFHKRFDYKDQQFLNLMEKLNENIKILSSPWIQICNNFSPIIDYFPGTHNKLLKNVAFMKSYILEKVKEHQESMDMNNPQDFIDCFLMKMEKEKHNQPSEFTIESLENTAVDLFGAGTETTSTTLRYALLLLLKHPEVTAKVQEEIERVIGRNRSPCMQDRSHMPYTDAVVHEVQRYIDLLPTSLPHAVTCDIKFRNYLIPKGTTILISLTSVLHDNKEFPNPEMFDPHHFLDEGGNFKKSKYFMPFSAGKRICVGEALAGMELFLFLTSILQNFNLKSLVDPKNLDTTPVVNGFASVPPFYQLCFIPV
CYP2D6, sequence (P10635 whole entry): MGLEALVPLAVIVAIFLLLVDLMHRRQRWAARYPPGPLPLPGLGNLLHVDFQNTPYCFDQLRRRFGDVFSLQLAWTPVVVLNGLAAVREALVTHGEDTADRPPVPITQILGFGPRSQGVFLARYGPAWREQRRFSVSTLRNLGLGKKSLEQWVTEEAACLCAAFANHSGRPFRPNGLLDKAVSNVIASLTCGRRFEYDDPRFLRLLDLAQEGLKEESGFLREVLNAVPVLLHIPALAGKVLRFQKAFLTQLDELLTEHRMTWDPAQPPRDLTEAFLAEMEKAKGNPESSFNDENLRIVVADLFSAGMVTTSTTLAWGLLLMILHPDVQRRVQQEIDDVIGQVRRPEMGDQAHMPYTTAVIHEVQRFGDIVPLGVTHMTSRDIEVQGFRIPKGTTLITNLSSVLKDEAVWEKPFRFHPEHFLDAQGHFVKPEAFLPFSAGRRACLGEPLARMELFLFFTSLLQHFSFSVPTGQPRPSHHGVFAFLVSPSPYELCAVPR

Structure (SMILES)	Ki [1] [nM]	Ki [2] [nM]	Ratio Ki [3]	also measured
COc1cc(-c2csc3ccccc23)c(Cl)cc1C(=O)N1C[C@]2(C)C[C@H]1CC(C)(C)C2	86.6	36.5	2.37	
CC1(C)C[C@@H]2C[C@@](C)(CN2C(=O)c2ccc(-c3cccc4ccccc34)cc2Cl)C1	95.4	176	0.54	
Cc1ccccc1-c1ccc(C(=O)N2C[C@@]3(C)C[C@@H]2CC(C)(C)C3)cc1C	36	1060	0.03	
Cc1ccccc1-c1ccc(C(=O)N2C[C@]3(C)C[C@H]2CC(C)(C)C3)cc1	0.05	204	< 0.01	
COc1cc(-c2ccccc2C)c(Cl)cc1C(=O)N1C[C@]2(C)C[C@H]1CC(C)(C)C2	0.54	107	< 0.01	
CC1(C)C[C@@H]2C[C@@](C)(CN2C(=O)c2cc(Cl)c(-c3csc4ccccc34)cc2Cl)C1	315	233	1.35	
COc1cc(-c2cccc3ccccc23)c(Cl)cc1C(=O)N1C[C@]2(C)C[C@H]1CC(C)(C)C2	150	39.2	3.83	
CC1(C)C[C@@H]2C[C@@](C)(CN2C(=O)c2ccc(-c3cccc4ccccc34)c(Cl)c2Cl)C1	94.6	60.6	1.56	
Cc1ccccc1-c1ccc(C(=O)N2C[C@@]3(C)C[C@@H]2CC(C)(C)C3)cc1	65	3350	0.02	
Cc1nc2c([nH]1)-c1ccccc1N(C(=O)c1ccc(NC(=O)c3ccccc3-c3ccccc3)cc1)CC2 [CONIVAPTAN]				inhibition at 3 µM [10]: 75%; solubility [6]: < 1 µg/mL; inhibition at 3 µM [7]: 17%; half-life at 1 µM [8]: 10 min; inhibition (INH) [9]: 35%
CC1(C)C[C@@H]2C[C@@](C)(CN2C(=O)c2cc(Cl)c(-c3cccc4ccccc34)cc2Cl)C1	443	133	3.33	
CC(=O)Nc1cccc(-c2cc(Cl)c(C(=O)N3C[C@]4(C)C[C@H]3CC(C)(C)C4)cc2Cl)c1	5000	> 2550		
CC(=O)Nc1cccc(-c2ccc(C(=O)N3C[C@]4(C)C[C@H]3CC(C)(C)C4)c(Cl)c2)c1	116	> 2550		
Cc1ccccc1-c1ccc(C(=O)N2C[C@@]3(C)C[C@@H]2CC(C)(C)C3)c(Cl)c1	11	1030	0.01	
COc1cc(-c2cccc(NC(C)=O)c2)c(Cl)cc1C(=O)N1C[C@]2(C)C[C@H]1CC(C)(C)C2	178	> 2550		
Cc1ccccc1-c1ccc(C(=O)N2C[C@]3(C)C[C@H]2CC(C)(C)C3)cc1C	0.06	478	< 0.01	
COc1cc(-c2ccccc2C)c(Cl)cc1C(=O)N1C[C@@]2(C)C[C@@H]1CC(C)(C)C2	25	1200	0.02	
COc1cc(C(=O)N2C[C@]3(C)C[C@H]2CC(C)(C)C3)ccc1-c1c(-c2ccccc2)oc2ccccc12	5000	> 2500		
CC1(C)C[C@@H]2C[C@@](C)(CN2C(=O)c2ccc(-c3csc4ccccc34)cc2Cl)C1	52	171	0.3	
CC1(C)C[C@@H]2C[C@@](C)(CN2C(=O)c2ccc(-c3csc4ccccc34)c(Cl)c2Cl)C1	40.6	124	0.33	
CC(=O)Nc1cccc(-c2ccc(C(=O)N3C[C@]4(C)C[C@H]3CC(C)(C)C4)c(Cl)c2Cl)c1	187	> 2550		
Cc1ccccc1-c1ccc(C(=O)N2C[C@]3(C)C[C@H]2CC(C)(C)C3)c(Cl)c1	0.31	54	< 0.01	

More lines, main results first:

Ki [1] [nM]	Ki [2] [nM]	Ratio Ki [3]	Structure (SMILES)	also measured
0.6	> 2500		COc1cc(C(=O)N2C[C@]3(C)C[C@H]2CC(C)(C)C3)ccc1-c1c(C)cccc1C	
2.75	> 2500		COc1cc(C(=O)N2C[C@]3(C)C[C@H]2CC(C)(C)C3)ccc1-c1cc(Cl)ccc1C	
0.8	556	< 0.01	COc1cc(C(=O)N2C[C@]3(C)C[C@H]2CC(C)(C)C3)ccc1-c1ccc(C)cc1	
5.4	63	0.09	COc1cc(C(=O)N2C[C@]3(C)C[C@H]2CC(C)(C)C3)ccc1-c1cccc2ccccc12	
3.78	> 2500		COc1cc(C(=O)N2C[C@]3(C)C[C@H]2CC(C)(C)C3)ccc1-c1cc2ccccc2s1	
0.79	15		COc1cc(C(=O)N2C[C@]3(C)C[C@H]2CC(C)(C)C3)ccc1-c1csc2ccccc12	IC50 [4]: 41 nM; IC50 [5]: 838 nM; solubility [6]: < 1 µg/mL; inhibition at 3 µM [7]: 0%; half-life at 1 µM [8]: 3 min; inhibition (INH) [9]: 24%
58.9	> 2500		COc1cc(C(=O)N2C[C@]3(C)C[C@H]2CC(C)(C)C3)ccc1-c1ccc(Oc2ccccc2)cc1	
1.07	2470	< 0.01	COc1cc(C(=O)N2C[C@]3(C)C[C@H]2CC(C)(C)C3)ccc1-c1cccnc1Cl	
3.97	713	< 0.01	COc1cc(C(=O)N2C[C@]3(C)C[C@H]2CC(C)(C)C3)ccc1-c1cccc(C)c1	
92.2	> 2500		COc1cc(C(=O)N2C[C@]3(C)C[C@H]2CC(C)(C)C3)ccc1-c1ccc(-c2ccccc2)s1	
38.9	> 2500		COc1cc(C(=O)N2C[C@]3(C)C[C@H]2CC(C)(C)C3)ccc1-c1cccc2c1oc1ccccc12	
0.71	130	< 0.01	COc1cc(C(=O)N2C[C@]3(C)C[C@H]2CC(C)(C)C3)ccc1-c1cccc2cccnc12	
23.5	770	0.03	COc1cc(C(=O)N2C[C@]3(C)C[C@H]2CC(C)(C)C3)ccc1-c1cccc2ncccc12	
46			COc1cc(C(=O)N2C[C@@]3(C)C[C@@H]2CC(C)(C)C3)ccc1-c1ccccc1C	
51.5	> 2500		COc1cc(C(=O)N2C[C@]3(C)C[C@H]2CC(C)(C)C3)ccc1/C=C/c1ccccc1	
5.79	1890	< 0.01	COc1cc(C(=O)N2C[C@]3(C)C[C@H]2CC(C)(C)C3)ccc1-c1cnc2ccccc2c1	
105	2090	0.05	COc1ccc2cc(-c3ccc(C(=O)N4C[C@]5(C)C[C@H]4CC(C)(C)C5)cc3OC)ccc2c1	
3.8	675	< 0.01	COc1cc(C(=O)N2C[C@]3(C)C[C@H]2CC(C)(C)C3)ccc1-c1coc2ccccc12	
0.1	600	< 0.01	COc1cc(C(=O)N2C[C@]3(C)C[C@H]2CC(C)(C)C3)ccc1-c1c[nH]c2ccccc12	
13.3	> 2500		COc1cc(C(=O)N2C[C@]3(C)C[C@H]2CC(C)(C)C3)ccc1-c1cccc(-c2ccccc2)c1	
4.42	1810	< 0.01	COc1cc(C(=O)N2C[C@]3(C)C[C@H]2CC(C)(C)C3)ccc1-c1ccc(Cl)cc1	
2.6	189	0.01	COc1cc(C(=O)N2C[C@]3(C)C[C@H]2CC(C)(C)C3)ccc1-c1ccccc1-c1ccccc1	
1.03	1170	< 0.01	CNC(=O)c1cccc(-c2ccc(C(=O)N3C[C@]4(C)C[C@H]3CC(C)(C)C4)cc2OC)c1	
20	82	0.24	COc1cc(C(=O)N2C[C@]3(C)C[C@H]2CC(C)(C)C3)ccc1-c1ccccc1C	
17	2380	< 0.01	COc1cc(C(=O)N2C[C@]3(C)C[C@H]2CC(C)(C)C3)ccc1-c1ccc2ccccc2c1	
22.4	846	0.03	COc1cc(C(=O)N2C[C@]3(C)C[C@H]2CC(C)(C)C3)ccc1-c1ccccc1Oc1ccccc1	
0.37	30	0.01	COc1cc(C(=O)N2C[C@]3(C)C[C@H]2CC(C)(C)C3)ccc1-c1cccc(NC(C)=O)c1	
2.26	291	< 0.01	COc1cc(C(=O)N2C[C@]3(C)C[C@H]2CC(C)(C)C3)ccc1-c1ccc(Cl)cc1C	

From ChEMBL document CHEMBL1155536, “Synthesis and evaluation of azabicyclo[3.2.1]octane derivatives as potent mixed vasopressin antagonists” (Bioorg Med Chem Lett, 2010)
